≈ marks a conversion by molar mass, not a printed value.
What was measured:
[1] = tested on: Schistosoma mansoni; assay: WHO-TDR: Schistosomiasis; format: functional; parameters: concentration or dose not given beside the values
Outline: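 Values are reported as percent inhibition and IC50. They come from a whole-organism screen of a 10,000-compound diverse Life Chemicals library against larval and/or adult worms of Schistosoma mansoni, Puerto Rican strain. The library had been filtered for drug-likeness and reactive groups.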

[2] = tested on: Trypanosoma cruzi; assay: WHO-TDR: Chagas disease; format: functional, organism-based, Homo sapiens; conditions: MRC5
Outline: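 Each IC50 reflects antiparasitic potency against intracellular amastigotes of Trypanosoma cruzi Tulahuen CL2 beta-galactosidase strain. These were cultured in MRC-5SV2 human lung fibroblasts and exposed to a 10,000-compound diverse Life Chemicals library screened according to published standard procedures with a reference drug as positive control.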

[3] = tested on: Onchocerca ochengi; assay: (§1) WHO-TDR: Onchocerciasis; format: functional; parameters: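 at 12.5 µM on microfilariae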
Outline: (§2)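 Values are reported as percent inhibition and as IC50. They come from a whole-organism screen of a 10,000-compound diverse Life Chemicals library against microfilariae of Onchocerca ochengi or Onchocerca lienalis. The screen followed previously published standard procedures, with reference drugs as positive controls.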

[4] = tested on: Plasmodium falciparum K1; assay: WHO-TDR: Malaria; format: functional, organism-based, Homo sapiens; conditions: Erythrocyte
Outline: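 Life Chemicals supplied the diverse library of 10,000 compounds, which had been filtered for drug-likeness and reactive groups. Each was screened against the K1 strain of Plasmodium falciparum at its intra-erythrocytic stage in human red blood cells, using previously published standard procedures and a reference drug as positive control. The table reports IC50 for antiplasmodial potency.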

[5] = tested on: Leishmania infantum; assay: WHO-TDR: Leishmaniasis; format: functional, organism-based, Mus musculus; conditions: Macrophage
Outline: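 IC50 values describe antiparasitic potency in this whole-organism screen. Leishmania infantum MHOM/MA(BE)/67 amastigotes were tested inside murine peritoneal macrophages against a 10,000-compound diverse Life Chemicals library. A reference drug served as positive control.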

[6] = tested on: Trypanosoma brucei brucei; assay: WHO-TDR: Human African Trypanosomiasis (HAT); format: functional, organism-based; conditions: Squib-427
Outline: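 Following previously published standard procedures, with reference drugs as positive controls, a whole-organism assay was run against bloodstream-form Trypanosoma brucei, Squib 427 strain. The compounds, 10,000 in all, came from a diverse Life Chemicals library filtered for drug-likeness and reactive groups. Reported values are IC50 for antiparasitic potency.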

[7] = tested on: Onchocerca ochengi; assay: as §1; format: functional; parameters: concentration or dose not given beside the values; outline: as §2; remark: listed apart in the source
[8] = WHO-TDR: Cytotoxicity; format: toxicity, cell-based; conditions: human, MRC5 cells

Row | Structure (SMILES) | IC50 [4] | IC50 [5] | IC50 [6] | % Inhibition [1] | IC50 [2] | % Inhibition [3] | % Inhibition [7] | IC50 [8]
1 | O=C(Nc1nc2c(s1)CCCC2C(=O)NCCC1=CCCCC1)c1ccccc1 (configuration not stated) | 2.13 µg/mL (≈ 5.19 µM) | > 12.3 µg/mL | 2.56 µg/mL (≈ 6.26 µM) | 0% | 3.45 µg/mL (≈ 8.42 µM) | 100% | 0% | > 12.3 µg/mL
2 | Cc1nn2c(=O)[nH]c(SCc3ccccn3)nc2c1-c1ccccc1 | > 10.5 µg/mL | > 10.5 µg/mL | > 10.5 µg/mL | 0% | > 10.5 µg/mL | 100% | 0% | > 10.5 µg/mL
3 | O=C(Nc1ccc(F)cc1)Nc1nc(C(=O)N2CCN(c3ccccc3F)CC2)cs1 | 4.63 µg/mL (≈ 10.4 µM) | > 13.3 µg/mL | 0.459 µg/mL (≈ 1.03 µM) | 0% | 4.32 µg/mL (≈ 9.74 µM) | 0% | 0% | 5.3 µg/mL (≈ 11.9 µM)
4 | O=C(Cn1c(=O)n(Cc2cccnc2)c(=O)c2ncccc21)c1ccc2c(c1)CCCC2 | 2.96 µg/mL (≈ 6.93 µM) | > 12.8 µg/mL | 4.14 µg/mL (≈ 9.71 µM) | 0% | 3.81 µg/mL (≈ 8.93 µM) | 100% | 0% | > 12.8 µg/mL
5 | CCOc1ccccc1NC(=O)Cn1c(=O)n(Cc2cccs2)c(=O)c2ncccc21 | 2.95 µg/mL (≈ 6.76 µM) | > 13.1 µg/mL | 4.24 µg/mL (≈ 9.72 µM) | 0% | > 13.1 µg/mL | 100% | 0% | > 13.1 µg/mL
6 | O=C(Cn1c(=O)n(Cc2cccs2)c(=O)c2ncccc21)OCc1ccccc1 | > 12.2 µg/mL | > 12.2 µg/mL | > 12.2 µg/mL | 0% | > 12.2 µg/mL | 100% | 0% | > 12.2 µg/mL
7 | Cc1cc(C(=O)Nc2nc(-c3ccc4c(c3)OCCO4)cs2)n(C)n1 | > 10.7 µg/mL | > 10.7 µg/mL | > 10.7 µg/mL | 0% | > 10.7 µg/mL | 100% | 0% | > 10.7 µg/mL
8 | Cc1cccc(NC(=O)Cn2nc(C(C)C)c3cnn(-c4ccccc4C)c3c2=O)c1 | > 12.5 µg/mL | > 12.5 µg/mL | > 12.5 µg/mL | 0% | > 12.5 µg/mL | 100% | 0% | > 12.5 µg/mL

Now from value to molecule, other results behind:

Row | IC50 [4] | IC50 [5] | IC50 [6] | Structure (SMILES) | % Inhibition [1] | IC50 [2] | % Inhibition [3] | % Inhibition [7] | IC50 [8]
9 | 2.22 µg/mL (≈ 6.46 µM) | > 10.3 µg/mL | 0.333 µg/mL (≈ 0.971 µM) | CC1CCN(C(C)CNC(=O)Nc2ccccc2C(F)(F)F)CC1 (configuration not stated) | 0% | 3.39 µg/mL (≈ 9.87 µM) | 0% | 0% | 7.77 µg/mL (≈ 22.6 µM)
10 | 0.869 µg/mL (≈ 2.53 µM) | 3.33 µg/mL (≈ 9.71 µM) | 0.333 µg/mL (≈ 0.971 µM) | CC1CCN(C(C)CNC(=O)Nc2ccc(C(F)(F)F)cc2)CC1 (configuration not stated) | 25% | 3.26 µg/mL (≈ 9.49 µM) | 100% | 100% | 8.41 µg/mL (≈ 24.5 µM)
11 | 0.754 µg/mL (≈ 2.13 µM) | 3.43 µg/mL (≈ 9.71 µM) | 0.319 µg/mL (≈ 0.902 µM) | CC(CNC(=O)Nc1ccc(Oc2ccccc2)cc1)N1CCCCC1 (configuration not stated) | 0% | 3.98 µg/mL (≈ 11.3 µM) | 100% | 75% | > 10.6 µg/mL
12 | 1.01 µg/mL (≈ 3.26 µM) | 4.81 µg/mL (≈ 15.5 µM) | 0.301 µg/mL (≈ 0.971 µM) | CC1CCN(C(C)CNC(=O)Nc2cccc(Cl)c2)CC1 (configuration not stated) | 0% | > 9.29 µg/mL | 50% | 0% | > 9.29 µg/mL
13 | 3.19 µg/mL (≈ 10.9 µM) | > 8.8 µg/mL | 0.303 µg/mL (≈ 1.03 µM) | CC1CCN(C(C)CNC(=O)Nc2ccc(F)cc2)CC1 (configuration not stated) | 0% | > 8.8 µg/mL | 0% | 0% | > 8.8 µg/mL
14 | > 11.1 µg/mL | > 11.1 µg/mL | > 11.1 µg/mL | CC(C)c1cc(C(=O)NCC2CCCO2)nn1-c1nc2ccccc2s1 (configuration not stated) | 0% | > 11.1 µg/mL | 100% | 0% | > 11.1 µg/mL

— ChEMBL document CHEMBL2093137, “WHO-TDR NTD Screening”
